In ChEMBL document CHEMBL1127367, “Antiproliferative properties of polyamine analogues: a structure-activity study” (J Med Chem, 1994):

How the values were obtained:
[1] = biological target: T1, S-adenosylmethionine decarboxylase proenzyme 1 (Mus musculus) (UniProt P0DMN7); experiment: Inhibition of S-Adenosyl-methionine decarboxylase (AdoMetDC) activity; format: functional; parameters: concentration or dose not given beside the values
T1 sequence (whole entry): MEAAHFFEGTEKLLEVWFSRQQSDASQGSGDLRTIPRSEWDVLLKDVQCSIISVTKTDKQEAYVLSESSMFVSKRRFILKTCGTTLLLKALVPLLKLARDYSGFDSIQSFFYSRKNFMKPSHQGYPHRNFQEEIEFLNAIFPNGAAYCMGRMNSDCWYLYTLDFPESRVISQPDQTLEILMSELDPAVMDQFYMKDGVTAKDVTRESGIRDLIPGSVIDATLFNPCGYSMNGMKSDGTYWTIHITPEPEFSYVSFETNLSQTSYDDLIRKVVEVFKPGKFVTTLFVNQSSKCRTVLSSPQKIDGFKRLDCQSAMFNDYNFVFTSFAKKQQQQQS

[2] = tested on: L1210; experiment: Inhibition of radiolabeled spermidine uptake into L1210 cells in vitro.; format: functional, cell-based, Mus musculus
[3] = biological target: T2, Ornithine decarboxylase (Mus musculus) (UniProt P00860); experiment: Inhibition of ornithine decarboxylase (ODC) activity; format: functional; parameters: concentration or dose not given beside the values
T2 sequence (whole entry): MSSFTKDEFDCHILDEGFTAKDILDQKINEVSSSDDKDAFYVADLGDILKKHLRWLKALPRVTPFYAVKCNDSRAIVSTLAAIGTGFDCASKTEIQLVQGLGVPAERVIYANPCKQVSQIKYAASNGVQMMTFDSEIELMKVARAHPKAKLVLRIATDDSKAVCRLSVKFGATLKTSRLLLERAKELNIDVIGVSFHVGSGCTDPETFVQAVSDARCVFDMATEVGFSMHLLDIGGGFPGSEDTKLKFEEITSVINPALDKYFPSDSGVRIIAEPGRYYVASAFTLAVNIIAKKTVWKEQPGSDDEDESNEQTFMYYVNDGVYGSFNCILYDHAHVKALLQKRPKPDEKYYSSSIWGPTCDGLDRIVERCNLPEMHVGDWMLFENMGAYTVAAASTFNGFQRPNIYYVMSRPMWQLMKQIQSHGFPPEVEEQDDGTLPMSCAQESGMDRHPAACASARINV

[4] = tested on: L1210; experiment: Compound level in L1210 cells after 48 hours of incubation at initial concentration of 500 uM is expressed as nmol/10e6 cells; format: functional, Mus musculus; parameters: unit: nmol/10^6 cells
[5] = tested on: L1210; experiment: Compound was evaluated for its impact on spermine levels after 48 hr at concentration 500 uM; format: functional, Mus musculus
[6] = tested on: L1210; experiment: Compound was evaluated for its impact on putrescine (Put) levels after 48 hr at concentration 500 uM; format: functional, Mus musculus
[7] = tested on: L1210; experiment: In vitro inhibition of L1210 growth after 48 hours.; format: functional, cell-based; settings: Mus musculus, L1210, 48 h
Method in brief: (§1)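 Log-phase L1210 cultures (0.5–1.0 × 10^5 cells/mL) treated with analogue diluted in sterile water and filter-sterilized. After 48 h, cells were reseeded and grown a further 48 h for the 96 h point. Cells counted by Coulter counter. % growth = (treated − inoculum)/(untreated − inoculum) × 100.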

[8] = tested on: L1210; experiment: In vitro inhibition of L1210 growth after 96 hours.; format: functional, cell-based; settings: Mus musculus, L1210, 96 h; method in brief: as §1
[9] = tested on: L1210; experiment: Compound was evaluated for its impact on spermidine levels after 48 hr at concentration 500 uM; format: functional, Mus musculus
[10] = biological target: Spermidine/spermine N(1)-acetyltransferase (SAT) (Mus musculus) (UniProt Q6P8J2+P48026); experiment: […] spermidine/spermine N1-Acetyltransferase (SSAT) activity; format: functional; parameters: concentration or dose not given beside the values
[11] = tested on: L1210; experiment: Compound was evaluated for its impact on spermine levels after 48 hr at concentration 100 uM; format: functional, Mus musculus
[12] = tested on: L1210; experiment: Compound was evaluated for its impact on putrescine (Put) levels after 48 hr at concentration 100 uM; format: functional, Mus musculus
[13] = tested on: L1210; experiment: Compound was evaluated for its impact on spermidine levels after 48 hr at concentration 100 uM; format: functional, Mus musculus
[14] = tested on: L1210; experiment: Compound level in L1210 cells after 48 hours of incubation at initial concentration of 100 uM is expressed as nmol/10e6 cells; format: functional, Mus musculus; parameters: unit: nmol/10^6 cells
[15] = tested on: L1210; experiment: Compound was evaluated for its impact on spermine […] levels after 48 hr at concentration 500 uM; format: functional, Mus musculus
Method in brief: (§2)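 L1210 suspension cultures were grown in RPMI-1640 with 10% NuSerum, 2% HEPES-MOPS and 1 mM aminoguanidine (37 °C, 5% CO2). Log-phase cells were treated for 48 h, then washed twice in cold RPMI-1640 and pelleted. Pellets were extracted with 0.6 N perchloric acid, and supernatants were held at −20 °C until HPLC. Polyamine levels are given as % of untreated controls.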

[16] = tested on: L1210; experiment: Compound was evaluated for its impact on putrescine (Put) levels after 48 hr at concentration 1.5 uM; format: functional, Mus musculus; method in brief: as §2
[17] = tested on: L1210; experiment: Compound was evaluated for its impact on putrescine (Put) levels after 48 hr at concentration 0.3 uM; format: functional, Mus musculus; method in brief: as §2
[18] = tested on: L1210; experiment: Compound was evaluated for its impact on spermidine levels after 48 hr at concentration 1.5 uM; format: functional, Mus musculus; method in brief: as §2
[19] = tested on: S-adenosylmethionine decarboxylase (Mus musculus); experiment: Effect of compound on S-Adenosyl-methionine decarboxylase (AdoMetDC) activity expressed as percent of untreated control for (AdoMetDC) (1 uM at 6 hr)
[20] = tested on: L1210; experiment: Compound was evaluated for its impact on spermidine levels after 48 hr at concentration 0.3 uM; format: functional, Mus musculus; method in brief: as §2
[21] = tested on: L1210; experiment: (§3) Compound was evaluated for its impact on spermine levels uM; format: functional, Mus musculus
[22] = tested on: L1210; experiment: as §3; format: functional, Mus musculus; remark: listed apart in the source
[23] = tested on: L1210; experiment: Compound level in L1210 cells after 48 hours of incubation at initial concentration of 0.3 uM is expressed as nmol/10e6 cells; format: functional, Mus musculus
Method in brief: (§4)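 Murine L1210 leukemia cells were kept in logarithmic growth as a suspension in RPMI-1640 with 10% NuSerum, 2% HEPES-MOPS buffer and 1 mM aminoguanidine, at 37 °C under 5% CO2. Log-phase cells were exposed to the analogue for 48 h. Intracellular analogue content is reported per 10^6 cells.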

[24] = tested on: L1210; experiment: Compound level in L1210 cells after 48 hours of incubation at initial concentration of 1.5 uM is expressed as nmol/10e6 cells; format: functional, Mus musculus; method in brief: as §4
[25] = tested on: L1210; experiment: Compound level in L1210 cells after 48 hours of incubation at initial concentration of 1 uM is expressed as nmol/10e6 cells; format: functional, Mus musculus; method in brief: as §4
[26] = tested on: L1210; experiment: Compound was evaluated for its impact on putrescine (Put) levels after 48 hr at concentration 5 uM; format: functional, Mus musculus; method in brief: as §2
[27] = tested on: L1210; experiment: Compound was evaluated for its impact on spermine levels after 48 hr at concentration 5 uM; format: functional, Mus musculus
Method in brief: (§5)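 Murine L1210 leukemia cells in log-phase suspension (RPMI-1640, 10% NuSerum, 2% HEPES-MOPS, 1 mM aminoguanidine, 37 °C, 5% CO2) exposed to analogue for 48 h. Cells washed twice in cold RPMI-1640, extracted with 0.6 N perchloric acid, and polyamines quantified by HPLC. Spermine is reported as % of untreated control.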

[28] = tested on: L1210; experiment: Compound level in L1210 cells after 48 hours of incubation at initial concentration of 5 uM is expressed as nmol/10e6 cells; format: functional, Mus musculus; method in brief: as §4
[29] = tested on: L1210; experiment: Compound was evaluated for its impact on spermine levels after 48 hr at concentration 1 uM; format: functional, Mus musculus; method in brief: as §5
[30] = biological target: T2, Ornithine decarboxylase (Mus musculus); experiment: Effect of compound on ornithine decarboxylase (ODC) activity expressed as percent of untreated control for ODC (1 uM at 4 h(or 48h))
Method in brief: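 L1210 cells exposed to 1 μM analogue for 4 h, or for 48 h in some cases. ODC activity measured as 14CO2 released from [14C]carboxyl-labeled L-ornithine and expressed as % of untreated control.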

[31] = tested on: L1210; experiment: Compound was evaluated for its impact on putrescine (Put) levels after 48 hr at concentration 1 uM; format: functional, Mus musculus; method in brief: as §2
[32] = tested on: L1210; experiment: Compound was evaluated for its impact on spermidine levels after 48 hr at concentration 1 uM; format: functional, Mus musculus; method in brief: as §2
[33] = tested on: L1210; experiment: Compound was evaluated for its impact on spermidine levels after 48 hr at concentration 5 uM; format: functional, Mus musculus; method in brief: as §2

Sequence of Spermidine/spermine N(1)-acetyltransferase (SAT) (Mus musculus) (P48026 whole entry, looked up): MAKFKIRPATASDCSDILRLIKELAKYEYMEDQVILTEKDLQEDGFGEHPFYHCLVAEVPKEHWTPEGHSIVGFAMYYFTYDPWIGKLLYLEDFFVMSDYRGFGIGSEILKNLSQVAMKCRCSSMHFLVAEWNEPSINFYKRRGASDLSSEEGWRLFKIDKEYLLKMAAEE
Sequence of Spermidine/spermine N(1)-acetyltransferase (SAT) (Mus musculus) (Q6P8J2 whole entry, looked up): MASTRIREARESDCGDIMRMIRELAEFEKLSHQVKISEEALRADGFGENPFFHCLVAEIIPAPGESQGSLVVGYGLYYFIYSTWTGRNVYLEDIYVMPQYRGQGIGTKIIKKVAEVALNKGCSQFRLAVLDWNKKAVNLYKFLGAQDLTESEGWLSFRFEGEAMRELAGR

SMILES | Activity [1] [%] | Activity [3] [%] | IC50 [7] [µM] | IC50 [8] [µM] | Activity [10] [%] | Activity [19] [%] | Ki [2] [µM] | Activity [4] | Polyamine [5] [%] | Polyamine [6] [%] | Polyamine [9] [%] | Polyamine [11] [%] | Polyamine [12] [%] | Polyamine [13] [%] | Activity [14] | further results
CCNCCCNCCCNCCCN | 33 | 5 | > 100 | 2.5 | 410 |  | 7.7 | 1.72 | 11 | 0 | 2 | 11 | 0 | 5 | 1.69 | 
CNCCCCNCCCCNCCCCNC | 45 | 4 | > 100 | 0.32 | 140 |  | 0.97 | 1.03 | 27 | 0 | 0 | 30 | 0 | 0 | 1.49 | 
CNCCCNCCCCNCCCNC | 40 | 3 | > 100 |  | 300 |  | 1.1 | 1.24 |  | 0 | 0 | 21 | 0 | 0 | 1.26 | Polyamine [15]: 24%
CC(C)(C)NCCCCNCCCCNCCCCNC(C)(C)C |  | 100 | > 100 | 3 |  | 100 | 56 |  | 72 | 55 | 58 | 94 | 83 | 85 |  | 

Stronger by IC50 [7], values ahead:

Activity [1] [%] | Activity [3] [%] | IC50 [7] [µM] | IC50 [8] [µM] | Activity [10] [%] | Activity [19] [%] | SMILES | Ki [2] [µM] | Activity [4] | Polyamine [5] [%] | Polyamine [6] [%] | Polyamine [9] [%] | Polyamine [11] [%] | Polyamine [12] [%] | Polyamine [13] [%] | Activity [14] | further results
 | 20 | 0.3 | 0.035 | 120 | 39 | CCNCCCCNCCCCCNCCCCNCC | 6 |  |  |  |  |  |  |  |  | Polyamine [16]: 0%; Polyamine [17]: 44%; Polyamine [18]: 5%; Polyamine [20]: 61%; Polyamine [21]: 70%; Polyamine [22]: 31%; Activity [23]: 0.26; Activity [24]: 0.72
28 |  | 1 | 0.18 | 120 |  | CCNCCCCNCCCNCCCCNCC | 4 |  |  |  |  |  |  |  |  | Activity [25]: 0.76; Polyamine [26]: 0%; Polyamine [27]: 27%; Activity [28]: 1.5; Polyamine [29]: 52%; Activity [30]: 5%; Polyamine [31]: 81%; Polyamine [32]: 41%; Polyamine [33]: 0%
